Source: ChEMBL document CHEMBL1833815, “Novel inhibitors of NRH:quinone oxidoreductase 2 (NQO2): crystal structures, biochemical activity, and intracellular effects of imidazoacridin-6-ones” (J Med Chem, 2011)
Activity calls are given as the source filed them. No cut-off for these calls is given here.

What was measured:
[1] = biological target: T1, Ribosyldihydronicotinamide dehydrogenase [quinone] (Homo sapiens) (UniProt P16083); assay: Ratio of IC50 for human recombinant NQO2 in the presence of BSA to IC50 for human recombinant NQO2 in the absence of BSA
T1 sequence (whole entry): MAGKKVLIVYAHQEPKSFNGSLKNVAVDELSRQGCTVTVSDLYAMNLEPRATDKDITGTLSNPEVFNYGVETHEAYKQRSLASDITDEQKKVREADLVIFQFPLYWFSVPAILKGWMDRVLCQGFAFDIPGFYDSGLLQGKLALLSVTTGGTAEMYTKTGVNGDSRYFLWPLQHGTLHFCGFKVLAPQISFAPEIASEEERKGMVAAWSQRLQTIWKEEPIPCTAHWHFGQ
How it was run: (§1)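 Recombinant human NQO2 (His-tag/size-exclusion purified from E. coli BL21) diluted to give about 0.1 A/min. Assay in 50 mM phosphate pH 7.4 with 40 μM DCPIP, 200 μM NRH, and inhibitor in DMSO (1.0% v/v final), with or without 2 μM BSA, at 37 °C. DCPIP reduction followed at 600 nm. IC50 = 50% reduction of initial rate by nonlinear fit; triplicates, three experiments.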

[2] = tested on: Nucleic Acid; assay: Binding affinity to calf thymus DNA assessed as increase in melting temperature at 10 uM; assay type: nucleic-acid assay; details: Bos taurus
How it was run: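 Calf thymus DNA (20 μg/mL) with 10 μM compound in low-salt phosphate buffer (7.5 mM NaH₂PO₄, 1 mM EDTA, pH 7.0). Cuvettes heated from 37 to 98 °C with A260 read at every degree. Tm taken from at least three independent determinations; 10 μM adriamycin served as positive control.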

[3] = tested on: HCT-116; assay: Cytotoxicity against human HCT116 cells after 24 hrs by MTT assay; assay type: cell-based; details: HCT-116, 24 h
How it was run: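 HCT116 cells in RPMI-1640 with 10% FCS and 2 mM glutamine, seeded at 2.5 × 10³ per well and attached overnight. Exposed to compound for 24 h, then drug replaced with fresh medium, growth to 96 h total. MTT 1.5 mM final for 4 h, formazan in DMSO, A540. IC50 = concentration giving 50% OD reduction versus vehicle; ≥3 separate experiments.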

[4] = Drug uptake in nucleus of human MDA468 cells assessed as subcellular localization at 5 uM after 3 hrs by phalloidin-based fluorescent imaging; assay type: ADME, cell-based; details: mda-mb-468, 3 h
How it was run: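 MDA-MB-468 cells grown on coverslips to about 70% confluency, exposed 3 h, fixed in 3.6% formaldehyde plus 0.2% glutaraldehyde, permeabilised with 0.1% Triton X-100, blocked in 10% BSA, stained with Alexa Fluor 568 phalloidin (1:1000) for actin. Imaged by fluorescence microscopy; compound excited at 340 nm, emission 520 nm; phalloidin read at 568 nm.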

[5] = tested on: HCT-116; assay: Cytotoxicity against human HCT116 cells after 96 hrs by MTT assay; assay type: cell-based; details: HCT-116, 96 h
How it was run: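 HCT116 cells in RPMI-1640 with 10% FCS and 2 mM glutamine, seeded at 2.5 × 10³ per well, left overnight, then exposed continuously for 96 h in full medium. Viability by MTT (1.5 mM final, 4 h, DMSO solubilization, A540). IC50 = concentration reducing OD by 50% relative to vehicle controls; repeated on at least three occasions.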

[6] = biological target: T2, Ribosyldihydronicotinamide dehydrogenase [quinone] (Homo sapiens, UniProt P16083); assay: Inhibition of human recombinant NQO2 assessed as reduction of DCPIP by spectrophotometry; how it was run: as §1
T2 sequence (P16083 whole entry): T1 sequence (whole entry)

[7] = biological target: T2, Ribosyldihydronicotinamide dehydrogenase [quinone]; assay: Inhibition of human recombinant NQO2 assessed as reduction of DCPIP by spectrophotometry in the presence of 2 uM BSA
How it was run: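 Recombinant human NQO2 (His-tag/size-exclusion purified, expressed in BL21 codon+ cells) in 50 mM phosphate pH 7.4 with 40 μM DCPIP and 200 μM NRH, 2 μM BSA present, inhibitor in DMSO (1.0% v/v final), 37 °C. DCPIP reduction followed at 600 nm; IC50 = 50% drop in initial rate by nonlinear fit; triplicates, three experiments.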

[8] = Drug uptake in cytoplasm of human MDA468 cells at 25 uM after 3 hrs by phalloidin-based fluorescence imaging; assay type: ADME, cell-based; details: mda-mb-468, 3 h
How it was run: (§2)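 MDA-MB-468 cells on coverslips at about 70% confluence treated 3 h. Fixed in 3.6% formaldehyde plus 0.2% glutaraldehyde, permeabilized with 0.1% Triton X-100, blocked in 10% BSA. Counterstained with Alexa Fluor 568 phalloidin (1:1000) to show actin architecture. Compound fluorescence imaged at excitation 340 nm, emission 520 nm; phalloidin visualized at 568 nm.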

[9] = biological target: T1, Ribosyldihydronicotinamide dehydrogenase [quinone] (Homo sapiens); assay: Inhibition of NQO2-mediated activation of CB1954 in human MDA468 cells at 100 uM after 3 hrs in the presence of 100 uM […]; assay type: cell-based; details: MDA-MB-468
How it was run: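 MDA468 cells exposed 3 h to inhibitor together with CB1954 (10 μM in figure; varying concentrations per methods) plus 100 μM NRH cofactor. Cells then washed with PBS, refed with fresh medium, and incubated to 96 h total. Viability measured by MTT assay; protection from CB1954 toxicity serves as a readout of cellular NQO2 inhibition.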

[10] = Drug uptake in nucleus of human MDA468 cells assessed as subcellular localization at 25 uM after 3 hrs by phalloidin-based fluorescent imaging; assay type: ADME, cell-based; details: mda-mb-468, 3 h; how it was run: as §2

SMILES	Ratio IC50 [1]	Tm [2]	IC50 [6]	Drug uptake [8]	inhibition [9]	Drug uptake [10]	IC50 [3]	Drug uptake [4]	IC50 [5]	IC50 [7]
COc1ccc2c(c1)c(=O)c1c(NCCN(C)C)ccc3ncn2c31	54	88.6 °C	59 nM				2100 nM	Active	510 nM	3200 nM
CN(C)CCNc1ccc2ncn3c4ccccc4c(=O)c1c23	38		115 nM				2530 nM		600 nM	
Cc1nc2ccc(NCC[N+](C)(C)[O-])c3c(=O)c4cc(F)ccc4n1c23			97 nM				31000 nM		9200 nM	
C[N+](C)([O-])CCNc1ccc2ncn3c4ccc(F)cc4c(=O)c1c23			205 nM				40300 nM		17300 nM	
CN(C)CCNc1ccc2ncn3c4ccc(F)cc4c(=O)c1c23			97 nM				2900 nM		660 nM	
CCN(CC)CCNc1ccc2ncn3c4ccc(O)cc4c(=O)c1c23 [C-1311]			126 nM				4160 nM		1140 nM	
COc1cccc2c1C(=O)c1c(O)c3c(c(O)c1C2=O)C[C@@](O)(C(=O)CO)C[C@@H]3O[C@H]1C[C@H](N)[C@H](O)[C@H](C)O1		90.8 °C								
C[N+](C)([O-])CCNc1ccc2ncn3c4ccccc4c(=O)c1c23	6.5		96 nM				41000 nM		12100 nM	
Cc1nc2ccc(NCCN(C)C)c3c(=O)c4ccccc4n1c23			90 nM				1940 nM		500 nM	

Continued, in another order:

Ratio IC50 [1]	Tm [2]	IC50 [6]	Drug uptake [8]	inhibition [9]	Drug uptake [10]	SMILES	IC50 [3]	Drug uptake [4]	IC50 [5]	IC50 [7]
		90 nM				Cc1nc2ccc(NCCN(C)C)c3c(=O)c4cc(O)ccc4n1c23	3010 nM		950 nM	
		74 nM				Cc1nc2ccc(NCCN(C)C)c3c(=O)c4cc(Br)ccc4n1c23	1910 nM		440 nM	
		54 nM				CCN(CC)CCNc1ccc2nc(C)n3c4ccc(O)cc4c(=O)c1c23	5460 nM		930 nM	
7	85 °C	14 nM	Active	Active	Not Active	COc1ccc2c(c1)c(=O)c1c(NCC[N+](C)(C)[O-])ccc3ncn2c31	40300 nM		12800 nM	98 nM
		83 nM				Cc1nc2ccc(NCCN(C)C)c3c(=O)c4cc(F)ccc4n1c23	2110 nM		510 nM	
		73 nM				COc1ccc2c(c1)c(=O)c1c(NCC[N+](C)(C)[O-])ccc3nc(C)n2c31	58200 nM		11400 nM	
		83 nM				CN(C)CCNc1ccc2ncn3c4ccc(O)cc4c(=O)c1c23	1610 nM		370 nM	
		56 nM				Cc1nc2ccc(NCC[N+](C)(C)[O-])c3c(=O)c4ccccc4n1c23	34900 nM		16100 nM	
		46 nM				COc1ccc2c(c1)c(=O)c1c(NCCN(C)C)ccc3nc(C)n2c31	1860 nM		460 nM	
		47 nM				Cc1nc2ccc(NCC[N+](C)(C)[O-])c3c(=O)c4cc(Br)ccc4n1c23	49000 nM		10600 nM	
		42 nM				C[N+](C)([O-])CCNc1ccc2ncn3c4ccc(O)cc4c(=O)c1c23	38700 nM		19700 nM	
